Results reported in ChEMBL document CHEMBL3525966, “Compartmental and enzyme kinetic modeling to elucidate the biotransformation pathway of a centrally acting antitrypanosomal prodrug” (Drug Metab Dispos, 2013).

How the values were obtained:
[1] = Drug metabolism in sandwich-cultured human hepatocytes assessed as (3Z,3'Z)-6,6'-(furan-2,5-diyl)bis(N'-hydroxynicotinimidamide) at 10 uM after 4 hrs of incubation by HPLC-MS/MS analysis; assay type: ADME, cell-based, Hepatocyte
Procedure, shortened: (§1)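 Sandwich-cultured hepatocytes were used on day 5 (human) or day 4 (rat) and rinsed with warm phenol-red-free DMEM. They were then exposed to 10 µM DB868 (0.1–0.2% DMSO) at 37°C. Medium and methanol/water cell lysates were collected at 0.5, 2, 4 and 24 h. Analytes were quantified by HPLC/MS/MS with deuterated internal standards; protein by Bradford. Replicates: 6 (human) or 4 (rat).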

[2] = Drug metabolism in sandwich-cultured human hepatocytes assessed as (Z)-6-(5-(5-carbamimidoylpyridin-2-yl)furan-2-yl)-N' methoxynicotinimidamide at 10 uM after 4 hrs of incubation by HPLC-MS/MS analysis; assay type: ADME, cell-based, Hepatocyte; procedure, shortened: as §1
Cytochrome P450 2D26 = biological target: T1, Cytochrome P450 2D26 (Rattus norvegicus, UniProt P10634); assay: Prodrug conversion assessed as rat recombinant CYP2D2-mediated (Z)-N'-hydroxy-6-(5-(5-((Z)-N'-methoxycarbamimidoyl)pyridin-2-yl)furan-2-yl) nicotinimidamide formation at 5 uM after 180 mins incubation by HPLC-UV chromatogram; assay type: ADME; details: recombinant enzyme, 15 min, in the assay text read “15 mins” for “180 mins”
T1 sequence (P10634 whole entry): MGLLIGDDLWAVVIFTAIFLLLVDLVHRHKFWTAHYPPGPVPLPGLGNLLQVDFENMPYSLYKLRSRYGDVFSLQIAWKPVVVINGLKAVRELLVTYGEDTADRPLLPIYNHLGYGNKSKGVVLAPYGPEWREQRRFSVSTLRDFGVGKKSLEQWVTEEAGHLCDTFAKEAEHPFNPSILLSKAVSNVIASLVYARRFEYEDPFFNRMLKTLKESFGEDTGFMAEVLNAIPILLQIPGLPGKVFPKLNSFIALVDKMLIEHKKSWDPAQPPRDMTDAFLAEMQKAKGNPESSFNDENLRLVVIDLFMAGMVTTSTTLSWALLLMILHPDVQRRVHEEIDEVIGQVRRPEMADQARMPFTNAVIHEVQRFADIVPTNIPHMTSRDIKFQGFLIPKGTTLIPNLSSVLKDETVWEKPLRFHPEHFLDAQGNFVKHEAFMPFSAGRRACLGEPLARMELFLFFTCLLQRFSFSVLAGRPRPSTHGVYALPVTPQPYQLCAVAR
Procedure, shortened: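 Insect-cell-expressed human or rat P450 (with NADPH-P450 reductase, some also with cytochrome b5) at 0.1 pmol/µL in 100 mM potassium phosphate pH 7.4 with 10 mM MgCl2. DB868 (for M1) or M1 (for M2) was added at 5 µM (0.5% DMSO) and started with 2 mM NADPH. Stopped after 15 min with ice-cold acetonitrile, then HPLC-UV. Duplicate incubations.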

[3] = Drug metabolism in sandwich-cultured human hepatocytes assessed as (Z)-N'-hydroxy-6-(5-(5-((Z)-N'-methoxycarbamimidoyl)pyridin-2-yl)furan-2-yl)nicotinimidamide at 10 uM after 4 hrs of incubation by HPLC-MS/MS analysis; assay type: ADME, cell-based, Hepatocyte; procedure, shortened: as §1
[4] = Drug metabolism in sandwich-cultured rat hepatocytes assessed as (Z)-6-(5-(5-carbamimidoylpyridin-2-yl)furan-2-yl)-N'methoxynicotinimidamide at 10 uM after 4 hrs of incubation by HPLC-MS/MS analysis; assay type: ADME, cell-based, Hepatocyte; procedure, shortened: as §1
Liver microsome [5] = assay: Drug metabolism in rat liver microsomes assessed as (Z)-N'-hydroxy-6-(5-(5-((Z)-N'-methoxycarbamimidoyl)pyridin-2-yl)furan-2-yl nicotinimidamide formation measured per mg of protein by HPLC-MS/MS analysis; assay type: ADME
Procedure, shortened: (§2)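 M1 formation kinetics: HLM or RLM (0.5 mg/mL) in phosphate pH 7.4 with MgCl2, DB868 0.1–100 µM, started with 2 mM NADPH. Run 5 min (HLM) or 10 min (RLM) under initial-rate conditions (<20% consumption) in triplicate. Quantified by HPLC/MS/MS with d6-DB868 internal standard. Fitted to a one-enzyme (HLM) or two-enzyme (RLM) Michaelis–Menten model; Clint = Vmax/Km.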

Liver microsome [6] = assay: Prodrug conversion in rat liver microsomes assessed as depletion of compound at 10 uM after 180 mins incubation by HPLC-UV chromatography; assay type: ADME; details: 3 h
Procedure, shortened: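 HLM or RLM (0.5 mg/mL) were incubated in triplicate in 100 mM phosphate pH 7.4 with 10 mM MgCl2 and an NADPH-regenerating system (1 mM NADP+, glucose 6-phosphate, G6PDH). DB868 was 10 µM. Sampled up to 180 min. Prodrug and metabolites were measured by HPLC-UV at 359 nm and expressed relative to initial prodrug; DB829 LLOQ 50 nM.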

Liver microsome [7] = assay: Drug metabolism in human liver microsomes assessed as (Z)-N'-hydroxy-6-(5-(5-((Z)-N'-methoxycarbamimidoyl)pyridin-2-yl)furan-2-yl nicotinimidamide formation measured per mg of protein by HPLC-MS/MS analysis; assay type: ADME; procedure, shortened: as §2

Drug metabolism [1]: metabolite_detected | Drug metabolism [2]: metabolite_detected | Drug metabolism (Cytochrome P450 2D26): metabolite_detected | Drug metabolism [3]: metabolite_detected | Drug metabolism [4]: metabolite_detected | Vmax (Liver microsome [5]): 12 pmol/min | Drug metabolism (Liver microsome [6]): 43% | Vmax (Liver microsome [7]): 340 pmol/min
SMILES: CO/N=C(\N)c1ccc(-c2ccc(-c3ccc(/C(N)=N/OC)cn3)o2)nc1.Cl
